According to ChEMBL document CHEMBL3414486, “Synthesis of heterocycle-modified betulinic acid derivatives as antitumor agents” (Eur J Med Chem, 2015):
Activity calls are given as the source filed them. No cut-off for these calls is given here.

Tests used:
HT-29 [1] = test: Cytotoxicity against human HT-29 cells assessed as growth inhibition after 96 hrs by SRB assay; assay type: functional, cell-based; details: HT-29, 96 h
Summary of the method: (§1)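 SRB viability assay. Cells are seeded for 24 h, then exposed for 96 h to a concentration series from 20 mM DMSO stocks, with a DMSO control. Cells are fixed in 50% TCA (2 h, 4 °C), stained with 0.4% SRB for 10 min and washed with 1% acetic acid. Bound dye is dissolved in 10 mM Tris base and read at 515 nm. IC50 is averaged from at least 3 independent experiments. SI is IC50 in HAF divided by IC50 in the cancer line.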

[2] = Cytotoxicity against HAF assessed as growth inhibition after 96 hrs by SRB assay; details: Homo sapiens; summary of the method: as §1
T47D [3] = test: Selectivity index, ratio of IC50 for HAF to IC50 for human T47D cells; summary of the method: as §1
MDA-MB-231 [4] = test: Cytotoxicity against human MDA-MB-231 cells assessed as growth inhibition after 96 hrs by SRB assay; assay type: functional, cell-based; details: MDA-MB-231, 96 h; summary of the method: as §1
HCT-116 = test: Selectivity index, ratio of IC50 for HAF to IC50 for human HCT116 cells; summary of the method: as §1
MCF7 [5] = test: Selectivity index, ratio of IC50 for HAF to IC50 for human MCF7 cells; summary of the method: as §1
PC-3 = test: Selectivity index, ratio of IC50 for HAF to IC50 for human PC3 cells; summary of the method: as §1
4T1 [6] = test: Selectivity index, ratio of IC50 for HAF to IC50 for mouse 4T1 cells; summary of the method: as §1
DU-145 [7] = test: Selectivity index, ratio of IC50 for HAF to IC50 for human DU145 cells; summary of the method: as §1
DU-145 [8] = test: Cytotoxicity against human DU145 cells assessed as growth inhibition after 96 hrs by SRB assay; assay type: functional, cell-based; details: DU-145, 96 h; summary of the method: as §1
T47D [9] = test: Cytotoxicity against human T47D cells assessed as growth inhibition after 96 hrs by SRB assay; assay type: functional, cell-based; summary of the method: as §1
[10] = Cytotoxicity against human MCF7/ADR cells assessed as growth inhibition after 96 hrs by SRB assay; assay type: functional, cell-based; details: NCI/ADR-RES; summary of the method: as §1
[11] = Cytotoxicity against human HCT116 cells assessed as growth inhibition after 96 hrs by SRB assay; assay type: functional, cell-based; details: HCT-116, 96 h; summary of the method: as §1
[12] = Cytotoxicity against human PC3 cells assessed as growth inhibition after 96 hrs by SRB assay; assay type: functional, cell-based; details: PC-3, 96 h; summary of the method: as §1
MCF7 [13] = test: Cytotoxicity against human MCF7 cells assessed as growth inhibition after 96 hrs by SRB assay; assay type: functional, cell-based; details: MCF7, 96 h; summary of the method: as §1
4T1 [14] = test: Cytotoxicity against mouse 4T1 cells assessed as growth inhibition after 96 hrs by SRB assay; assay type: functional, cell-based; details: 4T1, 96 h; summary of the method: as §1
[15] = Selectivity index, ratio of IC50 for HAF to IC50 for human MDA-MB-231 cells; summary of the method: as §1
NCI/ADR-RES [16] = test: Selectivity index, ratio of IC50 for HAF to IC50 for human MCF7/ADR cells; summary of the method: as §1
HT-29 [17] = test: Selectivity index, ratio of IC50 for HAF to IC50 for human HT-29 cells; summary of the method: as §1
MCF7 [18] = test: Induction of apoptosis in human MCF7 cells assessed as early apoptotic cells at 80 uM after 24 hrs by annexin V-FITC/propidium iodide staining-based flow cytometric analysis (reference value: 0.74%); assay type: functional
MDA-MB-231 [19] = test: Induction of apoptosis in human MDA-MB-231 cells assessed as early apoptotic cells at 80 uM after 24 hrs by annexin V-FITC/propidium iodide staining-based flow cytometric analysis (reference value: 0.59%)
MDA-MB-231 [20] = test: Antimetastatic activity against human MDA-MB-231 cells at 10 to 50 uM after 12 hrs by transwell assay relative to control; assay type: functional, cell-based
Summary of the method: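 Transwell migration: 8 × 10^4 MDA-MB-231 cells in serum-free medium in the upper chamber, with 10% FBS medium below. Compound added to both chambers, then 12 h migration. Non-migrated cells swabbed off. Migrated cells fixed in 4% paraformaldehyde for 30 min, stained with 0.1% crystal violet for 5 min, and counted in 5 random fields. Inhibition normalized to untreated control migration.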

MCF7 [21] = test: Induction of apoptosis in human MCF7 cells assessed as late apoptotic cells at 80 uM after 24 hrs by annexin V-FITC/propidium iodide staining-based flow cytometric analysis (reference value: 0.84%); assay type: functional
MDA-MB-231 [22] = test: Induction of apoptosis in human MDA-MB-231 cells assessed as late apoptotic cells at 80 uM after 24 hrs by annexin V-FITC/propidium iodide staining-based flow cytometric analysis (reference value: 2.4%)
NCI/ADR-RES [23] = test: Induction of apoptosis in human MCF7/ADR cells assessed as early apoptotic cells at 80 uM after 24 hrs by annexin V-FITC/propidium iodide staining-based flow cytometric analysis (reference value: 0.67%); assay type: functional
NCI/ADR-RES [24] = test: Induction of apoptosis in human MCF7/ADR cells assessed as late apoptotic cells at 80 uM after 24 hrs by annexin V-FITC/propidium iodide staining-based flow cytometric analysis (reference value: 1.48%); assay type: functional

Row | SMILES | IC50 (HT-29 [1]) [µM] | IC50 [2] [µM] | Ratio IC50 (T47D [3]) | IC50 (MDA-MB-231 [4]) [µM] | Ratio IC50 (HCT-116) | Ratio IC50 (MCF7 [5]) | Ratio IC50 (PC-3) | Ratio IC50 (4T1 [6]) | Ratio IC50 (DU-145 [7]) | IC50 (DU-145 [8]) [µM] | IC50 (T47D [9]) [µM] | IC50 [10] [µM] | IC50 [11] [µM] | IC50 [12] [µM] | IC50 (MCF7 [13]) [µM] | IC50 (4T1 [14]) [µM] | Ratio IC50 [15] | Ratio IC50 (NCI/ADR-RES [16]) | Ratio IC50 (HT-29 [17]) | other results
1 | C=C(C)[C@@H]1CC[C@]2(C(=O)O)CC[C@]3(C)[C@H](CC[C@@H]4[C@@]5(C)CC[C@H](OC(=O)C6CCNCC6)C(C)(C)[C@@H]5CC[C@]43C)[C@@H]12 | 1.32 | 5.7 | 1.9 | 1.6 | 4.1 | 2.4 | 2.6 | 1.5 | 2.1 | 2.69 | 3.05 | 0.59 | 1.4 | 2.18 | 2.41 | 3.74 | 3.6 | 9.7 | 4.3 | 
2 | C=C(C)[C@@H]1CC[C@]2(C(=O)O)CC[C@]3(C)[C@H](CC[C@@H]4[C@@]5(C)CC[C@H](O)C(C)(C)[C@@H]5CC[C@]43C)[C@@H]12 [BETULINIC ACID] | 17.3 | 34.5 | 2.2 | 34.6 | 1.6 | 1.5 | 1.3 | 2.5 | 0.9 | 36.2 | 15.6 | 38.5 | 22.1 | 27.5 | 22.6 | 14 | 1 | 0.9 | 2 | Activity (MCF7 [18]): 16.58%; Activity (MDA-MB-231 [19]): 1.94%; Activity (MDA-MB-231 [20]): Active; Activity (MCF7 [21]): 1.3%; Activity (MDA-MB-231 [22]): 27.58%; Activity (NCI/ADR-RES [23]): 4.6%; Activity (NCI/ADR-RES [24]): 2.64%
3 | C=C(C)[C@@H]1CC[C@]2(C(=O)O)CC[C@]3(C)[C@H](CC[C@@H]4[C@@]5(C)CC[C@H](NC(=O)C6CCCNC6)C(C)(C)[C@@H]5CC[C@]43C)[C@@H]12 (stereo not given in full) | 1.19 | 3.18 | 1.4 | 1.94 | 2.5 | 3.4 | 2.4 | 1.5 | 1 | 3.16 | 2.24 | 0.39 | 1.28 | 1.3 | 0.94 | 2.18 | 1.6 | 8.2 | 2.7 | 
4 | C=C(C)[C@@H]1CC[C@]2(C(=O)O)CC[C@]3(C)[C@H](CC[C@@H]4[C@@]5(C)CC[C@H](NC(=O)CCC6CCNCC6)C(C)(C)[C@@H]5CC[C@]43C)[C@@H]12 | 2.39 | 6.89 | 2.7 | 3.27 | 1 | 2.4 | 2 | 2.3 | 1.6 | 4.39 | 2.59 | 4.42 | 6.86 | 3.42 | 2.9 | 2.99 | 2.1 | 1.6 | 2.9 | 
5 | C=C(C)[C@@H]1CC[C@]2(C(=O)O)CC[C@]3(C)[C@H](CC[C@@H]4[C@@]5(C)CC[C@H](OC(=O)C6CCCNC6)C(C)(C)[C@@H]5CC[C@]43C)[C@@H]12 (stereo not given in full) | 4.89 | 5.42 | 0.6 | 4.97 | 1.2 | 1.2 | 0.7 | 0.7 | 0.5 | 11.3 | 9.73 | 1.6 | 4.6 | 8.09 | 4.42 | 7.65 | 1.1 | 3.4 | 1.1 | 
6 | C=C(C)[C@@H]1CC[C@]2(C(=O)O)CC[C@]3(C)[C@H](CC[C@@H]4[C@@]5(C)CC[C@H](NC(=O)CC6CCNCC6)C(C)(C)[C@@H]5CC[C@]43C)[C@@H]12 | 2.46 | 9.21 | 3.9 | 3.17 | 3.4 | 2.7 | 3.6 | 1.8 | 2.5 | 3.72 | 2.37 | 3 | 2.67 | 2.55 | 3.43 | 5.15 | 2.9 | 3.1 | 3.7 | 
7 | C=C(C)[C@@H]1CC[C@]2(C(=O)O)CC[C@]3(C)[C@H](CC[C@@H]4[C@@]5(C)CC[C@H](NC(=O)CCCC6CCNCC6)C(C)(C)[C@@H]5CC[C@]43C)[C@@H]12 | 4.38 | 9.15 | 1.7 | 3.44 | 1.6 | 1.4 | 1.7 | 1.5 | 1.2 | 7.7 | 5.26 | 0.93 | 5.61 | 5.23 | 6.49 | 6.01 | 2.7 | 9.8 | 2.1 | 
